In ChEMBL document CHEMBL1121554, “Antimalarials. 12. Preparation of carbon isosteres of selected 4-pyridinemethanols as suppressive antimalarials” (1980):
The source made the active and inactive calls.

Tests used:
[1] = test system: Mus musculus; assay: Compound was evaluated for the antimalarial activity against Plasmodium berghei in mice (Mus musculus) at the dose 160 (mg/kg) administered subcutaneously; (A) active; type: functional
Method in brief: (§1)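 P. berghei-infected mice, five per dose group; one subcutaneous dose given 72 h after infection. Read-out is the increase in mean survival time over infected controls, counted as active when the increase is at least 100%. Cures are mice alive out of five at 60 days post-infection. Testing was done at Rane Laboratories, University of Miami.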

[2] = test system: Mus musculus; assay: Compound was evaluated for the antimalarial activity against Plasmodium berghei in mice (Mus musculus) at the dose 20 (mg/kg) administered subcutaneously; type: functional; method in brief: as §1
[3] = test system: Mus musculus; assay: Compound was evaluated for the antimalarial activity against Plasmodium berghei in mice (Mus musculus) at the dose 320 (mg/kg) administered subcutaneously; (A) active; type: functional; method in brief: as §1
[4] = test system: Mus musculus; assay: Compound was evaluated for the antimalarial activity against Plasmodium berghei in mice (Mus musculus) at the dose 40 (mg/kg) administered subcutaneously; type: functional; method in brief: as §1
[5] = test system: Mus musculus; assay: (§2) Compound was evaluated for the antimalarial activity against Plasmodium berghei in mice (Mus musculus) at the dose 80 (mg/kg) administered subcutaneously; type: functional; method in brief: as §1
[6] = test system: Mus musculus; assay: Compound was evaluated for the antimalarial activity against Plasmodium berghei in mice (Mus musculus) at the dose 640 (mg/kg) administered subcutaneously; (C) is the number of mice (Mus musculus) surviving out of five at 60 days post-infection; type: functional; method in brief: as §1
[7] = test system: Mus musculus; assay: Compound was evaluated for the antimalarial activity against Plasmodium berghei in mice (Mus musculus) at the dose 80 (mg/kg) administered subcutaneously; (C) is the number of mice (Mus musculus) surviving out of five at 60 days post-infection; type: functional; method in brief: as §1
[8] = test system: Mus musculus; assay: Compound was evaluated for the antimalarial activity against Plasmodium berghei in mice (Mus musculus) at the dose 320 (mg/kg) administered subcutaneously; (C) is the number of mice (Mus musculus) surviving out of five at 60 days post-infection; type: functional; method in brief: as §1
[9] = test system: Mus musculus; assay: Compound was evaluated for the antimalarial activity against Plasmodium berghei in mice (Mus musculus) at the dose 160 (mg/kg) administered subcutaneously; (C) is the number of mice (Mus musculus) surviving out of five at 60 days post-infection; type: functional; method in brief: as §1
[10] = test system: Mus musculus; assay: Compound was evaluated for the antimalarial activity against Plasmodium berghei in mice (Mus musculus) at the dose 80 (mg/kg) administered subcutaneously; IA is defined as inactive.; type: functional, organism-based
[11] = test system: Mus musculus; assay: Compound was evaluated for the antimalarial activity against Plasmodium berghei in mice (Mus musculus) at the dose 20 (mg/kg) administered subcutaneously; (A) active; type: functional; method in brief: as §1
[12] = test system: Mus musculus; assay: Compound was evaluated for the antimalarial activity against Plasmodium berghei in mice (Mus musculus) at the dose 40 (mg/kg) administered subcutaneously; (C) is the number of mice (Mus musculus) surviving out of five at 60 days post-infection; type: functional; method in brief: as §1
[13] = test system: Mus musculus; assay: Compound was evaluated for the antimalarial activity against Plasmodium berghei in mice (Mus musculus) at the dose 40 (mg/kg) administered subcutaneously; (A) active; type: functional; method in brief: as §1
[14] = test system: Mus musculus; assay: Compound was evaluated for the antimalarial activity against Plasmodium berghei in mice (Mus musculus) at the dose 80 (mg/kg) administered subcutaneous; (A) active; type: functional; method in brief: as §1
[15] = test system: Mus musculus; assay: as §2; type: functional; remark: listed apart in the source

| SMILES | Delta MST [2] [days] | Delta MST [4] [days] | No. of cures [6] | No. of cures [7] | No. of cures [8] | No. of cures [9] | further results |
| --- | --- | --- | --- | --- | --- | --- | --- |
| CCCCN(CCCC)CC(O)c1cc(-c2ccc(Cl)cc2)cc(-c2ccc(Cl)cc2)c1 (stereo unspecified) | 0.3 | 0.5 | 5 | – | – | – | Delta MST [1]: 9.7 days; Delta MST [3]: 13.9 days; Delta MST [5]: 4.1 days |
| CCCCNCC(O)c1cc(-c2ccc(Cl)cc2)cc(-c2ccc(Cl)cc2)c1 (stereo unspecified) | 0.5 | 1.3 | – | 3 | 5 | 5 | – |
| CCCCNCC(O)c1cc(/C=C/c2ccc(C(F)(F)F)cc2)nc(/C=C/c2ccc(C(F)(F)F)cc2)c1 (stereo unspecified) | – | – | – | – | – | – | Delta MST [10]: inactive |
| CCCCNCC(O)c1cc(-c2ccc(Cl)cc2)nc(-c2ccc(Cl)cc2)c1 (stereo unspecified) | – | – | 5 | 2 | 5 | 3 | Delta MST [11]: 10.8 days; No. of cures [12]: 1 |
| CCCCN(CCCC)CC(O)c1cc(-c2ccc(Cl)cc2)nc(-c2ccc(Cl)cc2)c1 (stereo unspecified) | 2.3 | – | 5 | 3 | 4 | 3 | Delta MST [13]: 15.7 days |
| CCCCN(CCCC)CC(O)c1cc(/C=C/c2ccc(C(F)(F)F)cc2)cc(/C=C/c2ccc(C(F)(F)F)cc2)c1 (stereo unspecified) | 0.5 | 0.5 | – | – | 5 | 5 | Delta MST [14]: 8.1 days |
| CCCCNCC(O)c1cc(/C=C/c2ccc(C(F)(F)F)cc2)cc(/C=C/c2ccc(C(F)(F)F)cc2)c1 (stereo unspecified) | – | – | – | – | – | – | Delta MST [10]: inactive |
| CCCCN(CCCC)CC(O)c1cc(/C=C/c2ccc(C(F)(F)F)cc2)nc(/C=C/c2ccc(C(F)(F)F)cc2)c1 (stereo unspecified) | 0.2 | 2.9 | 5 | – | 5 | 5 | No. of cures [15]: 2 |
